In the library only some 1.8% were active in any assay of this set; here they are far more common.
Statin myotox sup = suppressors of statin myotoxicity in C2C12 myotubes, primary screen, cell-based, single point, plate reader; AID 602340, 2012; rescue of ATP level, % at 7.49 µM; 330,000 compounds, 0.78% hits; C2C12 myotubes + simvastatin, ATP luminescence, 48 h; scaled: DMSO 0, geranylgeraniol control 100;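 active means mean ATP rescue above about 67%, or every replicate alone reaching that limit, limit read from the data, passing the limit was not always enough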;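 further: myotubes were challenged with 10 µM simvastatin during compound exposure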
Mot1-301 SUMO = yeast Mot1-301 growth rescue at high temperature, primary screen, SUMOylation pathway inhibitor project, S. cerevisiae, ATP luminescence, 38.5C | S. cerevisiae Mot1-301 growth rescue; percent above DMSO median, 100 means doubled | growth rescue, % at 18.8 µM | 320,000 compounds, 1% hits | AID 2716, 2010;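 active means every valid replicate shows activation above 250% relative to neutral control wells; inactive means the rest, any valid replicate at or below 250%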;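 further: OY570 slx delta 5 strain wells were the positive control but not used for scaling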
Efflux pump inh = inhibitors of Candida efflux pumps in yeast, primary screen, S. cerevisiae, Nile Red, multiplex; S. cerevisiae Candida pump triplex; inhibition, % at 10 µM; 330,000 compounds, 0.44% hits; AID 485275, 2010;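 active means plate passing quality check with inhibition over a set limit, or well fluorescence over plate mean plus 4 SD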;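 further: Nile Red retained in pooled yeast measured as flow cytometry median fluorescence; 0% = buffer negative control and 100% = Enniatin B positive control; higher means more Nile Red kept so more efflux inhibition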
Cneo AK release = Cryptococcus neoformans cell lysis inducers, primary screen, AK release luminescence, single concentration | 360,000 compounds, 0.2% hits | lysis activity, % at 15 µM | C. neoformans lysis, adenylate kinase release luminescence, 4 h; normalised: neutral wells 0, clomiphene wells 100;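 active means mean lysis activity across replicates of at least 80%, whatever share of replicates individually reach that level; inactive means mean lysis activity below 80%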
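Signal: Adenylate kinase release luminescence | Assay system: Log-phase Cryptococcus neoformans yeast cells | Input: Cells at 5 × 10^6 per mL | Buffer or medium: Fresh YPD growth medium | Compound: Single dose | Schedule: Static 4 h at 37 °C with compound, 1 h detection | Controls: Clomiphene | Read-out: Luminescence rise reflecting yeast cell lysis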
* = called active by the depositor; . = no result shown; + = active, no number; ! = a repeat was not active.

SMILES	Statin myotox sup	Mot1-301 SUMO	Efflux pump inh	Cneo AK release
O=C(CN1CCOCC1)N[C@@H]1CC[C@@H](CCNC(=O)C2CCC2)O[C@@H]1CO	-1	.	.	98*
CCSc1nnc2nc(C)cc(C)n12	.	300	0	1
COc1ccc(S(=O)(=O)Nc2ccc3c(c2)C(=O)N([C@H](C)CO)C[C@@H](C)[C@@H](CN(C)Cc2ccncc2)OCCCC[C@H](C)O3)cc1	.	.	.	2
COc1ccc(NC(=O)CC2C(=O)NCCN2C(=O)c2ccc(Cl)cc2)cc1 (stereo not given)	101*	-3	0	-1
COc1ccccc1C(=O)OC1CCCN(C)C1 (stereo not given)	11	-6	0	6
Cc1ccccc1NC(=O)CCN1CCN(Cc2ccccc2)CC1	6	-8	0	1
Cc1ccc(S(=O)(=O)c2nc(S(=O)(=O)c3ccc(C)cc3)c(NCc3ccco3)s2)cc1	.	2	0	.
CCCNC(=O)N(C)C[C@H]1Oc2ncc(C#CC3CCCCC3)cc2C(=O)N([C@@H](C)CO)C[C@@H]1C	7	.	.	109*
CC(=O)Nc1ccc(C23CC4CC(CC(C4)C2)C3)cc1	14	17	0	-5
Cc1ccc(C)c(NC(=O)Cn2c([N+](=O)[O-])cnc2C)c1	0	-24	0	.
Cc1ccc(C(=O)Nc2cc3[nH]c(=O)oc3cc2C)cc1	2	303*	0	1
CC(C)(C)c1ccc(-c2nc(N)nc(N)n2)cc1	.	-4	0	-1
Cc1ccc(Sc2cc(NCCCO)c([N+](=O)[O-])c3nonc23)cc1	102*	-6	0	32
C[C@H]1CN([C@@H](C)CO)C(=O)Cc2cc(NS(C)(=O)=O)ccc2O[C@@H]1CN(C)Cc1ccc(Cl)c(Cl)c1	22	.	0	112*!
CCN(CC)S(=O)(=O)c1ccc(NC(=O)c2ccc(N(C)S(C)(=O)=O)cc2)cc1	104*	4	0	0
CCCN1CCN(C(=O)c2ccc(Sc3ccc(C)cc3)c(NC(C)=O)c2)CC1	80*	-18	0	.
Fc1ccc(CSc2nnc(CN3CCOCC3)n2-c2ccccc2)c(Cl)c1	103*	-25	0	-2
Cc1ccc(S(=O)(=O)N2CCCc3ccccc32)cc1	-7	.	.	-5
Cc1sc(NC(=O)CSc2nc(N)cc(N)n2)c(C#N)c1C	3	319*	0	.
N#CC1=C(N)N(c2ccccc2)C2=C(C(=O)CCC2)C1c1cccs1 (stereo not given)	6	4	0	-1
O=C(c1ccc(C(F)(F)F)cc1)C1CCCN(C(=O)CCN2CCCO2)C1 (stereo not given)	67*	3	0	-6
Cc1ccc(/C=c2/sc3nnc(-c4ccccc4Cl)n3c2=O)o1	7	-4	0	0
C=CCOc1c(Br)cc(CNn2nnnc2N)cc1OC	111*	3	0	0
O=C(c1ccccc1)c1ccc(OCCCN2CCCC2)cc1	-1	+	0	-4
CCOc1cc(N2CCOCC2)c(OCC)cc1NC(=O)c1ccc(-n2ccnc2)c([N+](=O)[O-])c1	-12	50	0	7
SMILES	Statin myotox sup	Mot1-301 SUMO	Efflux pump inh	Cneo AK release
Cc1cc(=O)c(C(=O)O)cn1Nc1ccc(F)cc1	.	.	0	-1
CCOc1ccc(NCc2cccn2-c2nnc(N3CCC(C(=O)NCCCN4C(C)CCCC4C)CC3)s2)cc1 (stereo not given)	102*	5	0	12
O=C(NCCN1CCCCC1)[C@H]1N[C@H]2c3ccc(-c4ccncc4)c(=O)n3C[C@H]2[C@@H]1CO	-11	.	.	98*
Oc1ccc(C23CC4CC(CC(C4)C2)C3)cc1O	-3	648*	0	0
CC(=O)c1ccc(N2CCN(C(=O)Cc3cccs3)CC2)cc1	1	0	0	153*
CCN(CC)C(=O)Oc1ccc(Br)c2ccccc12	.	347	0	.
Cc1nnc(SCc2cnc(-c3ccc(C(C)C)cc3)s2)n1C	-11	-26	0	0
O=C(NC1CCCCC1)N[C@@H]1CC[C@@H](CC(=O)N2CCOCC2)O[C@@H]1CO	-2	.	.	-2
COc1ccccc1-c1nnc(SCC(=O)NC2CCCCC2)n1N	0	-2	0	1
C[C@@H]1CN([C@@H](C)CO)C(=O)Cc2cc(NC(=O)CCCCCC(=O)Nc3ccccc3N)ccc2O[C@@H]1CN(C)Cc1ccc(Cl)c(Cl)c1	37	.	.	0
CCOc1ccccc1N1CCN(C2=C(NS(=O)(=O)c3cccs3)C(=O)c3ccccc3C2=O)CC1	110*	-22	0	-2
Cc1cccc(Cn2nc(C)cc2NC(=O)Cn2cc([N+](=O)[O-])cn2)c1	-1	7	1	0
CCn1c(C(=O)NCc2ccccn2)cc2sccc21	10	547	1	5
Cc1ccc(S(=O)(=O)Nc2cccc3c2O[C@@H](CN(C)Cc2ccc(C(F)(F)F)cc2)[C@H](C)CN([C@@H](C)CO)C3=O)cc1	78*	.	.	0
C[C@@H]1CN([C@@H](C)CO)C(=O)Cc2cc(NS(=O)(=O)c3ccc(Cl)cc3)ccc2O[C@@H]1CN(C)Cc1ccc(Cl)c(Cl)c1	29	.	.	-2
CCc1ccc(CN2CCN(C(=O)c3cccc(OC)c3OC)CC2)cc1	91*	361	0	1
O=C(NCc1ccc2c(c1)OCO2)c1cc(-c2ccccn2)nc2ccccc12	-5	-13	0	0
Clc1ccc(Sc2oc(/C=N/n3cnnc3)cc2Br)cc1	149*	91	0	5
O=C(COC(=O)C1CCN(S(=O)(=O)c2cccc3cccnc23)CC1)c1ccc(F)cc1	96*	-11	0	0
Cc1ccn2c(CNCCn3nc(C)cc3C)c(C(=O)N3CCCCCC3)nc2c1	1	534*	0	-4
Cc1cc(Cl)c(S(=O)(=O)NCc2ccncc2)cc1OCC(N)=O	129*	26	0	3
O=c1c2c3c(sc2ncn1/N=C/c1ccc([N+](=O)[O-])o1)CCCC3	11	290*	0	1
